Tests used:
[1] = target: T1, C-C chemokine receptor type 4 (Homo sapiens, UniProt P51679); assay: Antagonist activity at human CCR4 expressed in rat chem-5 cells assessed as inhibition of CCL22-induced calcium flux measured at 2.5 secs time interval for 45 secs by calcium 6 dye-based FLIPR assay; type: functional, cell-based
T1 sequence (P51679 whole entry): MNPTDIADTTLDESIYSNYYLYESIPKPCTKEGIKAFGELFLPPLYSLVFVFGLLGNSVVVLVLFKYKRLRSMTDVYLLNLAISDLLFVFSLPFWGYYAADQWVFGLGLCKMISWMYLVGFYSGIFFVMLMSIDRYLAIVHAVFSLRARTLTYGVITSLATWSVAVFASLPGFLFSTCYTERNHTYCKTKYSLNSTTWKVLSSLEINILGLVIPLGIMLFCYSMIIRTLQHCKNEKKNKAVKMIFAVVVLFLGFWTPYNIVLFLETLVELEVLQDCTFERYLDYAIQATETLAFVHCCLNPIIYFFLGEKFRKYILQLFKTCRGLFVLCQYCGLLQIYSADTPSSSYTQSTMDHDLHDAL
How it was run: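 Primary calcium flux assay for CCR4 antagonism, run in the absence of serum.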

[2] = Metabolic stability in rat hepatocytes assessed as parent compound remaining at 1 uM after 60 mins by LC-MS/MS analysis; type: ADME, cell-based, Hepatocyte; settings: read-out: Stability
How it was run: (§1)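 Hepatocytes (human or rat). Compound incubated for 60 min; value is % parent remaining.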

[3] = Metabolic stability in human hepatocytes assessed as parent compound remaining at 1 uM after 60 mins by LC-MS/MS analysis; type: ADME, cell-based, Hepatocyte; settings: read-out: Stability; how it was run: as §1
[4] = Clearance in rat at 0.5 mg/kg, iv; type: ADME, organism-based; settings: in vivo
How it was run: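 Rat in vivo PK. Single IV dose of 0.5 mg/kg; clearance in mL/min/kg.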

[5] = Oral bioavailability in rat at 2 mg/kg; type: ADME, organism-based; settings: in vivo
How it was run: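 Rat in vivo PK. Oral dose of 2 mg/kg; %F derived.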

Cytochrome P450 1A2 = Cytochrome P450 1A2 (Homo sapiens, UniProt P05177); assay: Inhibition of CYP1A2 in human liver microsomes using phenacetin as substrate incubated for 20 mins in presence of NADPH by LC-MS/MS analysis; type: ADME
Cytochrome P450 1A2, sequence (P05177 whole entry): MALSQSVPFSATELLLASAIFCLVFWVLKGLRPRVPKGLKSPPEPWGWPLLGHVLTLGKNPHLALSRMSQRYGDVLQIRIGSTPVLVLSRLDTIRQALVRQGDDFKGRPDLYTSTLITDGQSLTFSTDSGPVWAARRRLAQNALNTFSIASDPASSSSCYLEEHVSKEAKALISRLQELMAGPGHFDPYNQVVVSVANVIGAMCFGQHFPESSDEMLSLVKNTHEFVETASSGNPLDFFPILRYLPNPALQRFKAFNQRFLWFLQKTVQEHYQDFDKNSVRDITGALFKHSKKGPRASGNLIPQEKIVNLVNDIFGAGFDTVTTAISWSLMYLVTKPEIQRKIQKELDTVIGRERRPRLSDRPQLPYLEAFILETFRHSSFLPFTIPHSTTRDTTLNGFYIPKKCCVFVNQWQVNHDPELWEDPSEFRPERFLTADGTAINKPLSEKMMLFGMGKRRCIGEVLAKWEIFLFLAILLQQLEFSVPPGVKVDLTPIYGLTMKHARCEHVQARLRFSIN

Cytochrome P450 2C9 = Cytochrome P450 2C9 (Homo sapiens, UniProt P11712); assay: Inhibition of CYP2C9 in human liver microsomes using diclofenac sodium salt as substrate incubated for 20 mins in presence of NADPH by LC-MS/MS analysis; type: ADME
Cytochrome P450 2C9, sequence (P11712 whole entry): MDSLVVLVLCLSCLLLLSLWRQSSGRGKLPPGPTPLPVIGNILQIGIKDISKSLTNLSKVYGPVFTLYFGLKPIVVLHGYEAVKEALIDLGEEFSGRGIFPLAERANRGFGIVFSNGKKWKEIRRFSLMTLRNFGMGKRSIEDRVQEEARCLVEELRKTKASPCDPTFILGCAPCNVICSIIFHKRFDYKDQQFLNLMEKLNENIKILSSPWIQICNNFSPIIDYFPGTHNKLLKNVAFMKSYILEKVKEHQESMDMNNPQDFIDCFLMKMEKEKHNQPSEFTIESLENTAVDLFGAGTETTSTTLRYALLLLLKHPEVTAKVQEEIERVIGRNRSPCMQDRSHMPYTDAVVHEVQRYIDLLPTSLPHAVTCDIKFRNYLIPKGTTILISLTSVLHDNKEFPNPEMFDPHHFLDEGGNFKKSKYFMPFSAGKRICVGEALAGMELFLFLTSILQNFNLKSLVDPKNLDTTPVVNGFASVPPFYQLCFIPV

Cytochrome P450 2C19 = Cytochrome P450 2C19 (Homo sapiens, UniProt P33261); assay: Inhibition of CYP2C19 in human liver microsomes using S-mephenytoin as substrate incubated for 20 mins in presence of NADPH by LC-MS/MS analysis; type: ADME
Cytochrome P450 2C19, sequence (P33261 whole entry): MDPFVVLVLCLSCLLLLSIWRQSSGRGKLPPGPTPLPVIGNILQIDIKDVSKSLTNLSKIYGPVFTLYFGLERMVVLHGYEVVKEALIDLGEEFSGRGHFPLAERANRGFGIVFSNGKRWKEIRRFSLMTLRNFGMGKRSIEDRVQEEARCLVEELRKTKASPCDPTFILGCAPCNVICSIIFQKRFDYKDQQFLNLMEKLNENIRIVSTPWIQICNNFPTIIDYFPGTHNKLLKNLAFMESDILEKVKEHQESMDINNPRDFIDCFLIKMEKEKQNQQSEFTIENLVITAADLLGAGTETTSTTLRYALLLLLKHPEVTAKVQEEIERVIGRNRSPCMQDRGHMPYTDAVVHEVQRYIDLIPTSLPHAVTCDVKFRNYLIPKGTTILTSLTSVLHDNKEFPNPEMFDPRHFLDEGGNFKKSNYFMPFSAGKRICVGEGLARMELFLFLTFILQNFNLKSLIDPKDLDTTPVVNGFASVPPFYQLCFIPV

Cytochrome P450 2D6 = Cytochrome P450 2D6 (Homo sapiens, UniProt P10635); assay: Inhibition of CYP2D6 in human liver microsomes using bufuralol hydrochloride salt as substrate incubated for 20 mins in presence of NADPH by LC-MS/MS analysis; type: ADME
Cytochrome P450 2D6, sequence (P10635 whole entry): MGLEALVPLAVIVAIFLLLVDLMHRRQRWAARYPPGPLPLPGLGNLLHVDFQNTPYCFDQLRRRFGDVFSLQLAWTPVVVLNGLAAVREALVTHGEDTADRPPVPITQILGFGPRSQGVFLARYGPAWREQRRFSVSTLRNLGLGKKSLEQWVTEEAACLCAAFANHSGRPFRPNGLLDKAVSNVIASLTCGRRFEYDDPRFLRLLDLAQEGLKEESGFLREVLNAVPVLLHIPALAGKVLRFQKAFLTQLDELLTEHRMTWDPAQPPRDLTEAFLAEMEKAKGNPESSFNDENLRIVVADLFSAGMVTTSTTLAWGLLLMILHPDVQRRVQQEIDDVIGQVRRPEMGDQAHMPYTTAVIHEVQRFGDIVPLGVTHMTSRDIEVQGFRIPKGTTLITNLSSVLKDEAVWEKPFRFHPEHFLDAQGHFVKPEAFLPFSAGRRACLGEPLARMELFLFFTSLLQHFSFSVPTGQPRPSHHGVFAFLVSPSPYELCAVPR

Cytochrome P450 3A4 = Cytochrome P450 3A4 (Homo sapiens, UniProt P08684); assay: Inhibition of CYP3A4 in human liver microsomes using midazolam hydrochloride as substrate incubated for 20 mins in presence of NADPH by LC-MS/MS analysis; type: ADME
Cytochrome P450 3A4, sequence (P08684 whole entry): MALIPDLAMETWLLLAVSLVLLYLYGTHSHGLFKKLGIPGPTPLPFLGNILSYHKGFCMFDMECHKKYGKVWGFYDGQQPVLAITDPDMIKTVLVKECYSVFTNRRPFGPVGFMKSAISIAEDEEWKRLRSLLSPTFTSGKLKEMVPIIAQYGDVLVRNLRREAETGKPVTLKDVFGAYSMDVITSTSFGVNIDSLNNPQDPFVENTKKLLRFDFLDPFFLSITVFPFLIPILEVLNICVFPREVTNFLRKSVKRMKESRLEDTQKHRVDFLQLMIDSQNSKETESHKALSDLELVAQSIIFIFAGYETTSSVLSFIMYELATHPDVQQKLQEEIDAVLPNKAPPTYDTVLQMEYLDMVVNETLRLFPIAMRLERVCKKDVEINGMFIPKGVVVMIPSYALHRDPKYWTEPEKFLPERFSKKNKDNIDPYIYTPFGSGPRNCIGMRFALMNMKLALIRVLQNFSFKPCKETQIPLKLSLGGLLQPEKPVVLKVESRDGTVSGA

CYP3A4 = CYP3A4 (Homo sapiens, UniProt P08684); assay: Ratio of IC50 for time-dependent inhibition of CYP3A4 in human liver microsomes using midazolam hydrochloride as substrate in presence of NADPH to IC50 for time-dependent inhibition of CYP3A4 in human liver microsomes using midazolam hydrochloride as substrate absence of NADPH; settings: probe midazolam hydrochloride, read-out: Ratio IC50
CYP3A4, sequence (P08684 whole entry): as above

Cytochrome P450 = assay: Induction of CYP450 (unknown origin); type: ADME, protein assay; settings: human

Row | IC50 [1] [nM] | Structure (SMILES) | also measured
1 | 36 | C[C@H](c1ccc(Cl)cc1Cl)n1nc(C#N)c2ncc(N3CC([C@H]4CCCN(CC(=O)O)C4)C3)nc21 | –
2 | 22 | Cc1nn([C@H](C)c2ccc(Cl)cc2Cl)c2nc(N3CC([C@H]4CCCN(CCCS(C)(=O)=O)C4)C3)cnc12 | –
3 | 1370 | Cc1nn([C@H](C)c2ccc(Cl)cc2Cl)c2nc(N3CC(CN(C)C)C3)cnc12 | –
4 | 24 | Cc1nn([C@H](C)c2ccc(Cl)cc2Cl)c2nc(N3CC([C@H]4CCCN(CCO)C4)C3)cnc12 | remaining at 1 h, 1 µM [2]: 62%; remaining at 1 h, 1 µM [3]: 87%; clearance [4]: 32.3 mL/min/kg; bioavailability [5]: 61%; IC50 (Cytochrome P450 1A2): > 40000 nM; IC50 (Cytochrome P450 2C9): > 40000 nM; IC50 (Cytochrome P450 2C19): > 40000 nM; IC50 (Cytochrome P450 2D6): > 40000 nM; IC50 (Cytochrome P450 3A4): > 40000 nM; IC50 shift (CYP3A4): 2.6; Activity (Cytochrome P450): Not Active
5 | 596 | CCOC(=O)CN1CCCC(C2CN(c3cnc4c(C)nn([C@H](C)c5ccc(Cl)cc5Cl)c4n3)C2)C1 (stereo partly drawn) | –
6 | 25 | CNC(=O)c1nn([C@H](C)c2ccc(Cl)cc2Cl)c2nc(N3CC([C@H]4CCCN(CCO)C4)C3)cnc12 | –
7 | 28 | C[C@H](c1ccc(Cl)cc1Cl)n1nc(C#N)c2ncc(N3CC([C@H]4CCCN(CCC#N)C4)C3)nc21 | –
8 | 121 | Cc1nn([C@H](C)c2ccc(Cl)cc2Cl)c2nc(N3CC(C4CCCN(CCS(N)(=O)=O)C4)C3)cnc12 (stereo partly drawn) | –
9 | 91 | Cc1nn([C@H](C)c2ccc(Cl)cc2Cl)c2nc(N3CC([C@H]4CCCN(CCC(=O)O)C4)C3)cnc12 | –
10 | 23 | COC(=O)NCCN1CCC[C@H](C2CN(c3cnc4c(C)nn([C@H](C)c5ccc(Cl)cc5Cl)c4n3)C2)C1 | –
11 | 9 | C[C@H](c1ccc(Cl)cc1Cl)n1nc(C(=O)N(C)C)c2ncc(N3CC([C@H]4CCCN(CCO)C4)C3)nc21 | –
12 | 8 | C[C@H](c1ccc(Cl)cc1Cl)n1nc(C(N)=O)c2ncc(N3CC([C@H]4CCCN(CCO)C4)C3)nc21 | remaining at 1 h, 1 µM [2]: 95%; remaining at 1 h, 1 µM [3]: 95%; clearance [4]: 191 mL/min/kg; bioavailability [5]: 0%
13 | 37 | Cc1nn([C@H](C)c2ccc(Cl)cc2Cl)c2nc(N3CC([C@H]4CCCN(CCCO)C4)C3)cnc12 | –
14 | 18 | Cc1nn([C@H](C)c2ccc(Cl)cc2Cl)c2nc(N3CC([C@H]4CCCN(CCNC(=O)C(C)C)C4)C3)cnc12 | –
15 | 21 | C[C@H](c1ccc(Cl)cc1Cl)n1nc(C#N)c2ncc(N3CC([C@H]4CCCN(Cc5cnc[nH]5)C4)C3)nc21 | –
16 | 77 | Cc1nn([C@H](C)c2ccc(Cl)cc2Cl)c2nc(N3CC([C@H]4CCCN(CCS(C)(=O)=O)C4)C3)cnc12 | –
17 | 47 | C[C@H](c1ccc(Cl)cc1Cl)n1nc(C#N)c2ncc(N3CC([C@H]4CCCN(CCC(=O)O)C4)C3)nc21 | –
18 | > 5000 | CCN1CCC(C2CN(c3cnc4c(C)nn([C@H](C)c5ccc(Cl)cc5Cl)c4n3)C2)CC1 | –
19 | 42 | Cc1nn([C@H](C)c2ccc(Cl)cc2Cl)c2nc(N3CC([C@H]4CCCN(CCC(N)=O)C4)C3)cnc12 | –
20 | 84 | Cc1nn([C@H](C)c2ccc(Cl)cc2Cl)c2nc(N3CC([C@H]4CCCN(CCS(N)(=O)=O)C4)C3)cnc12 | –
21 | 1470 | C[C@H](c1ccc(Cl)cc1Cl)n1nc(C#N)c2ncc(N3CC([C@H]4CCCN(CC#N)C4)C3)nc21 | –
22 | 31 | Cc1nn([C@H](C)c2ccc(Cl)cc2Cl)c2nc(N3CC([C@H]4CCCN(CCNS(=O)(=O)C(C)C)C4)C3)cnc12 | –
23 | 6 | CC(=O)NCCN1CCC[C@H](C2CN(c3cnc4c(C)nn([C@H](C)c5ccc(Cl)cc5Cl)c4n3)C2)C1 | remaining at 1 h, 1 µM [2]: 68%; remaining at 1 h, 1 µM [3]: 94%; clearance [4]: 11 mL/min/kg; bioavailability [5]: 13%
24 | 455 | Cc1nn([C@H](C)c2ccc(Cl)cc2Cl)c2nc(N3CC([C@@H]4CCCN(CCS(N)(=O)=O)C4)C3)cnc12 | –
25 | > 5000 | C[C@H](c1ccc(Cl)cc1Cl)n1nc(C(=O)O)c2ncc(N3CC([C@H]4CCCN(CCO)C4)C3)nc21 | –
26 | 370 | C[C@H](c1ccc(Cl)cc1Cl)n1nc(C#N)c2ncc(N3CC([C@H]4CCCN(CCC(F)(F)F)C4)C3)nc21 | –
27 | 505 | Cc1nn([C@H](C)c2ccc(Cl)cc2Cl)c2nc(N3CC([C@H]4CCCN(CCC(F)(F)F)C4)C3)cnc12 | –
28 | 29 | Cc1nn([C@H](C)c2ccc(Cl)cc2Cl)c2nc(N3CC([C@H]4CCCN(CCNS(C)(=O)=O)C4)C3)cnc12 | remaining at 1 h, 1 µM [2]: 53%; remaining at 1 h, 1 µM [3]: 85%; clearance [4]: 41.6 mL/min/kg; bioavailability [5]: 11%
29 | > 5000 | Cc1nn([C@H](C)c2ccc(Cl)cc2Cl)c2nc(N3CC(N4CCCCC4)C3)cnc12 | –
30 | 69 | Cc1nn([C@H](C)c2ccc(Cl)cc2Cl)c2nc(N3CC([C@H]4CCCN(CCCC(=O)O)C4)C3)cnc12 | –
